{"source": "paper PMC5497724", "about": "(Cancer Science, 2017)", "key": {"[1]": {"settings": "SCID mice, 4.4 mg/kg i.v.; 40% ethanol, 5% PEG 400, 55% normal saline; cited from earlier work"}, "[2]": {"settings": "rats, given orally; cited from earlier work"}, "HT1080 cells": {"tested_on": "HT1080 cells", "assay": "Western blot analysis of PI3K pathway and histone acetylation", "format": "cell-based, human", "settings": "3 h", "procedure,_shortened": "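HT1080 cells in RPMI-1640 with 10% FBS were handled as in the proliferation assay: 8 × 10³ cells seeded, 24 h at 37°C. Cells were treated 3 h with test compound (in DMSO) at various concentrations. Reference treatments were 2.5 μM SAHA, 1 μM GDC-0941 or both. Western blots probed phospho-AKT (Ser473, Thr308), AKT, phospho-S6, S6, acetyl-histone H3 and β-actin.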"}}}
{"smiles": "C/C=C1\\NC(=O)[C@H]2CSSCC/C=C/[C@H](CC(=O)N[C@H](C(C)C)C(=O)N2)OC(=O)[C@H](C(C)C)NC1=O", "note": "[FK228, Romidepsin]", "values": [{"measurement": "AUC", "setting": "[1]", "value": 1123, "unit": "ng·h/mL"}, {"measurement": "drug levels after oral dosing vs i.v.", "setting": "[2]", "value": "lower and more erratic drug levels than i.v. treatment"}]}
{"smiles": "O=C(CCCCCCC(=O)Nc1ccccc1)NO", "note": "[SAHA, Suberoylanilidehydroxamic acid]", "values": [{"measurement": "acetylation of histone H3 (Western blot)", "setting": "HT1080 cells", "value": "promoted acetylation of histone H3"}]}
{"smiles": "CS(=O)(=O)N1CCN(Cc2cc3nc(-c4cccc5[nH]ncc45)nc(N4CCOCC4)c3s2)CC1", "note": "[GDC0941]", "values": [{"measurement": "phosphorylation of AKT and S6 (Western blot)", "setting": "HT1080 cells", "value": "inhibited the phosphorylation of AKT and S6 ribosomal protein"}]}
